In ChEMBL document CHEMBL1137648, “Synergistic efficacy of the combination of ST-246 with CMX001 against orthopoxviruses” (Antimicrob Agents Chemother, 2007):

Assays:
Cowpox virus [1] = test: Antiviral activity against Cowpox virus Brighton infected BALB/c mouse assessed as virus-induced mean day of death at 0.3 mg/kg, po treated for 5 days after 1 day of viral inoculation; format: functional, Cowpox virus (Brighton Red)
Cowpox virus [2] = test: Antiviral activity against Cowpox virus Brighton infected BALB/c mouse assessed as virus-induced mean day of death at 3 mg/kg, po treated for 5 days after 3 days of viral inoculation; format: functional, Cowpox virus (Brighton Red)
[3] = Selectivity index, ratio CC50 for HFF cells to EC50 for Vaccinia virus WR; format: toxicity, cell-based; details: human, read-out: Ratio CC50/EC50
Cowpox virus [4] = test: Antiviral activity against Cowpox virus Brighton infected BALB/c mouse assessed as virus-induced mortality at 3 mg/kg, po treated for 5 days after 3 days of viral inoculation; format: functional, Cowpox virus (Brighton Red)
Vaccinia virus [5] = test: Antiviral activity against Vaccinia virus WR in HFF cells assessed as reduction plaque formation after 3 days; format: functional, organism-based; details: Orthopoxvirus vaccinia, 72 h
[6] = Selectivity index, ratio CC50 for HFF cells to EC50 for Vaccinia virus Copenhagen; format: toxicity, cell-based; details: human, read-out: Ratio CC50/EC50
Cowpox virus [7] = test: Antiviral activity against Cowpox virus Brighton infected BALB/c mouse assessed as virus-induced mortality at 3 mg/kg, po treated for 5 days after 6 days of viral inoculation; format: functional, Cowpox virus (Brighton Red)
Cowpox virus [8] = test: Antiviral activity against Cowpox virus Brighton infected BALB/c mouse assessed as virus-induced mean day of death at 3 mg/kg, po treated for 5 days after 6 days of viral inoculation; format: functional, Cowpox virus (Brighton Red)
Cowpox virus [9] = test: Antiviral activity against Cowpox virus Brighton infected BALB/c mouse assessed as virus-induced mortality at 0.3 mg/kg, po treated for 5 days after 1 day of viral inoculation; format: functional, Cowpox virus (Brighton Red)
Cowpox virus [10] = test: Antiviral activity against Cowpox virus Brighton infected BALB/c mouse assessed as virus-induced mortality at 3 mg/kg, po treated for 5 days after 1 day of viral inoculation; format: functional, Cowpox virus (Brighton Red)
Cowpox virus [11] = test: Antiviral activity against Cowpox virus Brighton infected BALB/c mouse assessed as virus-induced mean day of death at 0.3 mg/kg, po treated for 5 days after 3 days of viral inoculation; format: functional, Cowpox virus (Brighton Red)
Cowpox virus [12] = test: Antiviral activity against Cowpox virus Brighton infected BALB/c mouse assessed as virus-induced mortality at 0.3 mg/kg, po treated for 5 days after 6 days of viral inoculation; format: functional, Cowpox virus (Brighton Red)
Cowpox virus [13] = test: Antiviral activity against Cowpox virus Brighton in HFF cells assessed as reduction plaque formation after 3 days; format: functional, organism-based, Cowpox virus (Brighton Red); details: 72 h
[14] = Selectivity index, ratio CC50 for HFF cells to EC50 for Cowpox virus Brighton; format: toxicity, cell-based; details: human, read-out: Ratio CC50/EC50
Cowpox virus [15] = test: Antiviral activity against Cowpox virus Brighton infected BALB/c mouse assessed as virus-induced mortality at 1 mg/kg, po treated for 5 days after 3 days of viral inoculation; format: functional, Cowpox virus (Brighton Red)
Cowpox virus [16] = test: Antiviral activity against Cowpox virus Brighton infected BALB/c mouse assessed as virus-induced mean day of death at 1 mg/kg, po treated for 5 days after 3 days of viral inoculation; format: functional, Cowpox virus (Brighton Red)
Vaccinia virus [17] = test: Antiviral activity against Vaccinia virus Copenhagen in HFF cells assessed as reduction plaque formation after 3 days; format: functional, organism-based; details: Orthopoxvirus vaccinia, 72 h
Cowpox virus [18] = test: Antiviral activity against Cowpox virus Brighton infected BALB/c mouse assessed as virus-induced mortality at 1 mg/kg, po treated for 5 days after 1 day of viral inoculation; format: functional, Cowpox virus (Brighton Red)
Cowpox virus [19] = test: Antiviral activity against Cowpox virus Brighton infected BALB/c mouse assessed as virus-induced mean day of death at 1 mg/kg, po treated for 5 days after 1 day of viral inoculation; format: functional, Cowpox virus (Brighton Red)
Cowpox virus [20] = test: Antiviral activity against Cowpox virus Brighton infected BALB/c mouse assessed as virus-induced mortality at 0.3 mg/kg, po treated for 5 days after 3 days of viral inoculation; format: functional, Cowpox virus (Brighton Red)
Cowpox virus [21] = test: Antiviral activity against Cowpox virus Brighton infected BALB/c mouse assessed as virus-induced mortality at 1 mg/kg, po treated for 5 days after 6 days of viral inoculation; format: functional, Cowpox virus (Brighton Red)
Cowpox virus [22] = test: Antiviral activity against Cowpox virus Brighton infected BALB/c mouse assessed as virus-induced mean day of death at 1 mg/kg, po treated for 5 days after 6 days of viral inoculation; format: functional, Cowpox virus (Brighton Red)
Cowpox virus [23] = test: Antiviral activity against Cowpox virus Brighton infected BALB/c mouse assessed as virus-induced mean day of death at 0.3 mg/kg, po treated for 5 days after 6 days of viral inoculation; format: functional, Cowpox virus (Brighton Red)
[24] = Cytotoxicity against HFF cells after 7 days by neutral red assay; format: cell-based; details: human
Procedure, shortened: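 Confluent non-dividing HFF cells (2.5 x 10^4 cells/well) were exposed to a drug concentration series for 7 days at 37°C. Monolayers were then neutral red-stained, and the CC50 is the concentration cytotoxic to 50% of uninfected cells. Values are the mean of ≥2 assays ± standard deviation.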

Cowpox virus [25] = test: Antiviral activity against Cowpox virus Brighton infected BALB/c mouse assessed as virus-induced mean day of death at 15 mg/kg, ip treated for 5 days after 6 days of viral inoculation; format: functional, Cowpox virus (Brighton Red); details: route intraperitoneal
Cowpox virus [26] = test: Antiviral activity against Cowpox virus Brighton infected BALB/c mouse assessed as virus-induced mean day of death at 5 mg/kg, ip treated for 5 days after 6 days of viral inoculation; format: functional, Cowpox virus (Brighton Red); details: route intraperitoneal
Cowpox virus [27] = test: Antiviral activity against Cowpox virus Brighton infected BALB/c mouse assessed as virus-induced mortality at 15 mg/kg, ip treated for 5 days after 6 days of viral inoculation; format: functional, Cowpox virus (Brighton Red); details: route intraperitoneal
Cowpox virus [28] = test: Antiviral activity against Cowpox virus Brighton infected BALB/c mouse assessed as virus-induced mean day of death at 25 mg/kg, ip treated for 5 days after 6 days of viral inoculation; format: functional, Cowpox virus (Brighton Red); details: route intraperitoneal
Cowpox virus [29] = test: Antiviral activity against Cowpox virus Brighton infected BALB/c mouse assessed as virus-induced mortality at 15 mg/kg, ip treated for 5 days after 3 days of viral inoculation; format: functional, Cowpox virus (Brighton Red); details: route intraperitoneal
Cowpox virus [30] = test: Antiviral activity against Cowpox virus Brighton infected BALB/c mouse assessed as virus-induced mortality at 15 mg/kg, ip once daily for 5 days; format: functional, Cowpox virus (Brighton Red); details: route intraperitoneal
Cowpox virus [31] = test: Antiviral activity against Cowpox virus Brighton infected BALB/c mouse assessed as virus-induced mortality at 5 mg/kg, ip treated for 5 days after 6 days of viral inoculation; format: functional, Cowpox virus (Brighton Red); details: route intraperitoneal
Cowpox virus [32] = test: Antiviral activity against Cowpox virus Brighton infected BALB/c mouse assessed as virus-induced mortality at 25 mg/kg, ip treated for 5 days after 6 days of viral inoculation; format: functional, Cowpox virus (Brighton Red); details: route intraperitoneal
Cowpox virus [33] = test: Antiviral activity against Cowpox virus Brighton infected BALB/c mouse assessed as virus-induced mean day of death at 10 mg/kg, po treated for 5 days after 3 days of viral inoculation; format: functional, Cowpox virus (Brighton Red)
Camelpox virus = test: Antiviral activity against Camelpox virus in HFF cells assessed as inhibition of viral replication after 7 days; format: functional, organism-based; details: 168 h
Vaccinia virus [34] = test: microbe, parasite or virus in culture; details: Orthopoxvirus vaccinia, Copenhagen, HFF, 168 h
Cowpox virus [35] = test: Antiviral activity against Cowpox virus Brighton infected BALB/c mouse assessed as virus-induced mortality at 10 mg/kg, po treated for 5 days after 6 days of viral inoculation; format: functional, Cowpox virus (Brighton Red)
Cowpox virus [36] = test: Antiviral activity against Cowpox virus Brighton infected BALB/c mouse assessed as virus-induced mortality at 10 mg/kg, po treated for 5 days after 3 days of viral inoculation; format: functional, Cowpox virus (Brighton Red)
Ectromelia virus Moscow = test: Antiviral activity against Ectromelia virus Moscow in HFF cells assessed as inhibition of viral replication after 7 days; format: functional, organism-based; details: 168 h
Monkeypox virus = test: Antiviral activity against Monkeypox virus in HFF cells assessed as inhibition of viral replication after 7 days; format: functional, organism-based; details: 168 h
Cowpox virus [37] = test: Antiviral activity against Cowpox virus Brighton infected BALB/c mouse assessed as virus-induced mean day of death at 10 mg/kg, po treated for 5 days after 1 day of viral inoculation; format: functional, Cowpox virus (Brighton Red)
Variola virus = test: microbe, parasite or virus in culture; details: HFF, 168 h
Cowpox virus [38] = test: Antiviral activity against Cowpox virus Brighton in HFF cells assessed as inhibition of viral replication after 7 days; format: functional, organism-based, Cowpox virus (Brighton Red); details: 168 h
Cowpox virus [39] = test: Antiviral activity against Cowpox virus Brighton infected BALB/c mouse assessed as virus-induced mean day of death at 3 mg/kg, po treated for 5 days after 1 day of viral inoculation; format: functional, Cowpox virus (Brighton Red)
Cowpox virus [40] = test: Antiviral activity against Cowpox virus Brighton infected BALB/c mouse assessed as virus-induced mortality at 10 mg/kg, po treated for 5 days after 1 day of viral inoculation; format: functional, Cowpox virus (Brighton Red)
Cowpox virus [41] = test: Antiviral activity against Cowpox virus Brighton infected BALB/c mouse assessed as virus-induced mean day of death at 10 mg/kg, po treated for 5 days after 6 days of viral inoculation; format: functional, Cowpox virus (Brighton Red)

CCCCCCCCCCCCCCCCOCCCOP(=O)(O)CO[C@H](CO)Cn1ccc(N)nc1=O [BRINCIDOFOVIR]
Activity (Cowpox virus [1]): 11.7 days | Activity (Cowpox virus [2]): 16.3 days | selectivity ratio [3]: 323 | Activity (Cowpox virus [4]): 27% | EC50 (Vaccinia virus [5]): 0.13 µM | selectivity ratio [6]: 300 | Activity (Cowpox virus [7]): 100% | Activity (Cowpox virus [8]): 9.9 days | Activity (Cowpox virus [9]): 73% | Activity (Cowpox virus [10]): 0% | Activity (Cowpox virus [11]): 12.8 days | Activity (Cowpox virus [12]): 100% | EC50 (Cowpox virus [13]): 0.24 µM | selectivity ratio [14]: 175 | Activity (Cowpox virus [15]): 100% | Activity (Cowpox virus [16]): 12 days | EC50 (Vaccinia virus [17]): 0.14 µM | Activity (Cowpox virus [18]): 20% | Activity (Cowpox virus [19]): 13.7 days | Activity (Cowpox virus [20]): 87% | Activity (Cowpox virus [21]): 100% | Activity (Cowpox virus [22]): 9.9 days | Activity (Cowpox virus [23]): 10 days | CC50 at 168 h [24]: 42 µM

Nc1ccn(C[C@@H](CO)OCP(=O)(O)O)c(=O)n1.O.O [CIDOFOVIR]
selectivity ratio [3]: ≥ 9.6 | EC50 (Vaccinia virus [5]): 33 µM | selectivity ratio [6]: > 10.9 | Activity (Cowpox virus [25]): 12.8 days | Activity (Cowpox virus [26]): 11.2 days | Activity (Cowpox virus [27]): 60% | EC50 (Cowpox virus [13]): 41.1 µM | Activity (Cowpox virus [28]): 11.5 days | selectivity ratio [14]: > 7.7 | Activity (Cowpox virus [29]): 0% | EC50 (Vaccinia virus [17]): 29.2 µM | Activity (Cowpox virus [30]): 0% | Activity (Cowpox virus [31]): 93% | Activity (Cowpox virus [32]): 80% | CC50 at 168 h [24]: > 317 µM

O=C(NN1C(=O)[C@@H]2[C@@H]3C=C[C@@H]([C@H]4C[C@@H]34)[C@@H]2C1=O)c1ccc(C(F)(F)F)cc1 [TECOVIRIMAT]
Activity (Cowpox virus [2]): 15.2 days | Activity (Cowpox virus [33]): 15.5 days | selectivity ratio [3]: > 1000 | Activity (Cowpox virus [4]): 33% | EC50 (Vaccinia virus [5]): 0.1 µM | selectivity ratio [6]: > 2000 | EC50 (Camelpox virus): ≤ 0.07 µM | Activity (Cowpox virus [7]): 80% | Activity (Cowpox virus [8]): 13.5 days | EC50 (Vaccinia virus [34]): ≤ 0.07 µM | Activity (Cowpox virus [35]): 100% | Activity (Cowpox virus [10]): 20% | Activity (Cowpox virus [36]): 13% | EC50 (Cowpox virus [13]): 0.48 µM | EC50 (Ectromelia virus Moscow): ≤ 0.07 µM | EC50 (Monkeypox virus): ≤ 0.07 µM | Activity (Cowpox virus [37]): 13.2 days | selectivity ratio [14]: > 208 | Activity (Cowpox virus [15]): 100% | EC50 (Variola virus): ≤ 0.07 µM | EC50 (Cowpox virus [38]): ≤ 0.07 µM | Activity (Cowpox virus [16]): 14.4 days | Activity (Cowpox virus [39]): 11.3 days | Activity (Cowpox virus [40]): 73% | Activity (Cowpox virus [41]): 13.5 days | EC50 (Vaccinia virus [17]): 0.05 µM | Activity (Cowpox virus [18]): 100% | Activity (Cowpox virus [19]): 9.4 days | Activity (Cowpox virus [21]): 100% | Activity (Cowpox virus [22]): 9.5 days | CC50 at 168 h [24]: > 100 µM
